APJ antagonist – antagonists of human APJ apelin receptor; P35414; CHO-K1 APJ beta-arrestin complementation, luminescence; inhibition, % at 20 µM; 330,000 tested, 0.32% active; AID 2521;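 active = inhibition above about 40% at 20 µM, limit read from the data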;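 also: cells challenged with 10 nM apelin-13 agonist together with compound; plate controls were apelin-13 plus DMSO wells for no effect and DMSO wells lacking apelin-13 for full effect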
CXCR6 block – inhibitors of human CXCR6 receptor | CHO-K1 PathHunter CXCR6 beta-arrestin, luminescence | inhibition, % at 20 µM | O00574 | 360,000 tested, 0.36% active | AID 602244; in the data active = inhibition above about 34%, passing the limit was not always enough;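 also: antagonist mode with CXCL16 agonist at 10 nM final; 0% = 10 nM CXCL16 with DMSO and 100% = unstimulated wells without agonist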
CCR6 antag – blocks CCL20-driven beta-arrestin recruitment at human CCR6 | P51684 | CHO-K1 CCR6 PathHunter beta-arrestin, luminescence, CCL20-stimulated | inhibition, % at 20 µM | 340,000 tested, 0.49% active | AID 493098;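 active = compounds whose inhibition of the agonist-driven luminescence signal at 20 µM reaches about 50%, limit read from the data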;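 also: cells stimulated with CCL20 at 14 nM final; plate controls were DMSO with CCL20 for no effect and DMSO without agonist for full effect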
HTR2A ag – agonists of mouse serotonin 5-HT2A receptor (HTR2A); activation, % at 7.6 µM; CHO-K1 mHTR2A beta-arrestin complementation, luminescence; percent of 30 µM serotonin response; AID 624169; 360,000 tested, 0.66% active;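 active = activation above a run cutoff, the mean activation of all tested compounds plus 3 SD, cut at about 14% in these data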;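 also: 0% = plate median of compound wells and 100% = 30 µM serotonin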
EBI2 antag – EBI2 (human) antagonism | P32249 | EBI2 beta-arrestin recruitment, luminescence, 7a,25-OHC stimulated | inhibition, % at 5 µM | 360,000 tested, 0.81% active; in the data active = inhibition above about 38%;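 also: enzyme fragment complementation signal reports receptor beta-arrestin coupling in cells; 0% = agonist plus DMSO wells and 100% = wells without agonist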
APJ ag – agonists of human APJ apelin receptor | CHO-K1 APJ PathHunter beta-arrestin, luminescence; 0% DMSO wells, 100% apelin | activation, % at 20 µM | 330,000 tested, 0.11% active | AID 2520;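 active = activation more than six SD over the plate average, tested at 20 µM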;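 also: 0% = DMSO alone and 100% = apelin-13 at 10 nM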
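Material: CHO-K1 APJ beta-arrestin complementation cell line; Input: cell density 1000 per well; Incubation: compound stimulation 90 min at 25 °C, detection 60 min; Signal: luminescence from split beta-galactosidase complementation, Galacton Star/Emerald II substrate; Controls: DMSO-only wells as negative, 10 nM Apelin-13 as positive control.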
OPRM1 ag – activates human mu opioid receptor in HTR2A counterscreen. activation, % at 9.3 µM. 2,300 tested, 5.3% active. U2OS OPRM1 beta-arrestin PathHunter, luminescence; DMSO 0%, DAMGO 9.3 µM 100%. shares compounds with HTR2A ag;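 active = mean activation above the mean of DMSO-only wells plus 3 SD, cut at about 0.5% in these data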
Target sequence (P35372 whole entry, looked up): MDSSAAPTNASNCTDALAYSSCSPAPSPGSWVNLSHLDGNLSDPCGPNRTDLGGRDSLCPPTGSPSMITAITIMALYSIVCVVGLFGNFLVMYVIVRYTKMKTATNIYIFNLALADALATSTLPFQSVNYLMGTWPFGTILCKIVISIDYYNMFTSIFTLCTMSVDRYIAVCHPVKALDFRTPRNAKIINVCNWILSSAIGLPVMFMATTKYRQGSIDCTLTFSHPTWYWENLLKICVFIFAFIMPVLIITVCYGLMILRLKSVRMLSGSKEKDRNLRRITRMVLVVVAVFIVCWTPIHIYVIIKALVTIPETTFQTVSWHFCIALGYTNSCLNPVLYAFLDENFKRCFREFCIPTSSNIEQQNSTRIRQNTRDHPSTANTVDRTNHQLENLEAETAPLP
m5-HT2A ag conf – confirmation of mouse HTR2A serotonin receptor agonists | shares compounds with HTR2A ag | CHO-K1 PathHunter beta-arrestin recruitment, luminescence; DMSO 0%, 30 µM serotonin 100% | activation, % at 7.6 µM | 2,300 tested, 19% active;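 active = mean activation across triplicates above the hit threshold derived in the original primary screen, cut at about 15% in these data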
* marks the source's active call; other numbers are inactive results; nt = no result shown; ! = not confirmed by another sample. Most compounds without a hit are left out; they make up all but 2.2% or so of the library.

SMILES	APJ antagonist	CXCR6 block	CCR6 antag	HTR2A ag	EBI2 antag	APJ ag	OPRM1 ag	m5-HT2A ag conf
CCCCCSc1cc(OC)c(CCN)cc1OC	-7	-7	7	30*	-2	3	0	13
CC1(CCCc2ccc(N(CCCl)CCCl)cc2)NC(=O)NC1=O (stereo not drawn)	nt	-2	nt	4	8	nt	nt	nt
CC(C)(C)c1cc(OC(=O)Cc2ccccc2)ccc1O	-21	-25	-2	15*	-14	2	0	-1
Cc1cc(C)n2c(Br)c(CN3CC4CC(C3)c3cccc(=O)n3C4)nc2n1 (stereo not drawn)	22	0	3	22*	-8	-1	-1	-4
Cc1ccc(S(=O)(=O)N2Cc3cc(-c4cccc(F)c4)ccc3-n3nncc3C2)cc1	nt	-4	nt	0	14	nt	nt	nt
CCCCCCCSc1cc(OC)c(CCN(C)C)cc1OC	2	-9	37	34*	-17	-1	0	17*
COc1ccc2[nH]cc(CCN)c2c1	-61	-4	10	52*	11	1	0	28*
c1ccc(C(c2ccccc2)c2ccncc2)cc1	nt	4	7	-11	-2	nt	nt	nt
COC1C(O)C(C)OC(OC2C(Oc3cccc4c(O)c5c(=O)oc6ccc(C)c7c(=O)oc(c34)c5c67)OC(C)C(O)C2O)C1O (stereo not drawn)	nt	8	6	1	-21	nt	nt	nt
CC(CC(C#N)(c1ccccc1)c1ccccc1)N1CCOCC1 (stereo not drawn)	nt	-12	17	-6	18	nt	nt	nt
CC(=O)c1cccc(OCC(O)CN2CC=C(c3ccccc3)CC2)c1 (stereo not drawn)	1	2	4	19*	-16	-4	-1	79*
COc1ccc(CN2Cc3cc(N4CCCCC4)ccc3-n3nncc3C2)cc1	nt	0	nt	-1	-8	nt	nt	nt
CCCCC1(CC)COP(=O)(OCC(Cl)(Cl)Cl)OC1 (stereo not drawn)	nt	-7	2	20*	3	nt	0	-3
C[C@]12CC[C@H](O)C[C@@H]1CC[C@@H]1[C@@H]2CC[C@]2(C)C(=O)CC[C@@H]12	-9	-6	8	22*	10	-3	-1	-4
Cc1ccccc1OP(=O)(Oc1ccccc1C)N1CCOCC1	nt	4	nt	-3	-4	nt	nt	nt
CC[C@H](C)[C@@H]1NC(=O)[C@@H](CC(C)C)NC(=O)[C@H](C(C)C)NC(=O)[C@H]2CSSC[C@H](NC1=O)C(=O)N2	nt	-1	nt	57*	-32	nt	1.7*	41*
CC1=Nc2ccccc2/C1=C/c1c(O)[nH]c(=O)[nH]c1=O	13	8	-2	2	-1	-3	nt	nt
COc1ccc(-n2nnnc2C(CCSC)N2CCC3(CC2)C(=O)NCN3c2ccccc2)cc1 (stereo not drawn)	nt	9	nt	4	10	nt	nt	nt
NC1CCc2cc(O)c(O)cc2C1 (stereo not drawn)	18	-3	1	58*	-4	-6	0	153*
CCCCCn1c(=O)c(C(=O)NCc2ccco2)c(O)c2ccccc21	-1	9	-1	18*	-4	0	0	2
CC(C)(O)/C=C/C(=O)C(C)(O)C1C(O)CC2(C)C3CC=C4C(C=C(O)C(=O)C4(C)C)C3(C)C(=O)CC12C (stereo not drawn)	nt	10	31	30*	-61	nt	0	8
Cc1cc(/C=C2\C(=O)NC(=O)N(c3ccc(Cl)cc3)C2=O)c(C)n1-c1sc2c(c1C#N)CCCC2	7	-9	-12	2	29	4	nt	nt
CSCCC(c1nnnn1-c1c(C)cccc1C)N1CCC2(CC1)C(=O)NCN2c1ccccc1 (stereo not drawn)	nt	9	nt	-1	-2	nt	nt	nt
C[C@]12CC[C@@H](O)CC1=CCC1C2CC[C@@]2(C)C1C[C@@H](F)[C@H]2O (stereo partly drawn)	nt	-7	5	-2	-6	nt	nt	nt
Clc1cccc(N2CCNCC2)n1	11	2	14	39*	-7	-3	-1	24*
SMILES	APJ antagonist	CXCR6 block	CCR6 antag	HTR2A ag	EBI2 antag	APJ ag	OPRM1 ag	m5-HT2A ag conf
CC(N)Cc1c[nH]c2ccc(OCc3cccs3)cc12 (stereo not drawn)	2	7	8	22*	-5	-1	-1	8
CCCCn1c(O)c(C(=O)/C=C/c2ccc3c(c2)OCO3)c(=O)[nH]c1=O	-7	3	15	27*	-4	-4	-1	-2
COC(=O)C1C=C2c3cccc4[nH]cc(c34)CC2N(C)C1 (stereo not drawn)	-20	nt	nt	nt	nt	5	nt	nt
CC[C@@H]1C(=O)OC[C@@H]1Cc1cncn1C	nt	-4	-9	-3	-2	nt	nt	nt
COC(=O)C12CCc3c(ccc4cc(OC)ccc34)C1=CC(=O)C2 (stereo not drawn)	nt	0	18	1	-4	nt	nt	nt
Oc1ccc(O)c2c1C1(Cl)C(Cl)=C(Cl)C2(Cl)C1(Cl)Cl	nt	-20	10	-5	7	nt	nt	nt
C[C@H](N)CN1CCc2ccc(Br)cc21	3	-5	2	49*	-8	-3	-1	36*
O=c1cccc2n1CC1CC2CN(Cc2ccc3c(c2)OCO3)C1 (stereo not drawn)	-4	-10	4	-2	2	0	nt	nt
O=C(NP(=O)(N1CC1)N1CC1)c1cc(I)ccc1I	nt	-3	9	4	0	nt	nt	nt
CCCCCCC(C)(C)c1ccc([C@@H]2C[C@H](O)CC[C@H]2CCCO)c(O)c1	3	-4	3	29*	12	25	0.8*	23*
CC[C@@H]1C(=O)OC[C@@H]1Cc1cncn1C	6	-5	-1	18*!	-12	-4	0	4
Cc1[nH]c2c(C(F)(F)F)cccc2c1CCN	12	-4	-3	48*	1	-2	-1	32*
Clc1cccc(CNCCc2c[nH]c3ccccc23)c1	22	0	4	42*	-2	-1	0	19*
COC(=O)C1=C(c2ccc(OC(F)(F)F)cc2)C[C@@H]2CC[C@H]1N2C(=O)N1CCCCC1	5	-10	19	-4	-10	-4	nt	nt
COC12c3ccccc3-c3ccccc3C1C(C(=O)O)C2C(=O)O (stereo not drawn)	nt	-1	nt	0	-12	nt	nt	nt
CC(=O)N1CCC(N2CCCC(C(=O)c3cccc(Cl)c3)C2)CC1 (stereo not drawn)	3	2	7	36*	1	-2	0	86*
C[C@H](NC(=O)N1C[C@H]2C[C@@H](C1)c1cccc(=O)n1C2)C(=O)Nc1cccc(F)c1	7	0	-4	3	-6	-3	nt	nt
CC(N)Cc1c[nH]c2ccc(O)cc12 (stereo not drawn)	nt	-8	2	49*	-4	nt	-1	32*

Assay outcomes (PubChem BioAssay)
